CSC inhib: blocks cancer stem cells; cancer stem cell-like cells viability, luminescence; inhibition, % at 7.5 µM; 300,000 compounds, 1.1% hits; in the data active means inhibition above about 75%; inconclusive means no clear call, values can overlap the other calls; tested in HMLE shEcad cells
Beta apoptosis: beta cell apoptosis inhibition. AID 435005. INS-1E cytokine-induced death, ATP luminescence, 48 h; percent of positive-control rescue, neutral wells zero. protection from apoptosis, % (test concentration not listed). 300,000 compounds, 0.8% hits;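 active means Every replicate reaches about 75%, or at least half do and their mean reaches it too, limit read from the data; inconclusive means At least half of replicates reach the limit but their mean does not; inactive means Under half of replicates reach the limit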;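 further: 0% = cytokine-treated negative control wells and 100% = positive control rescue; higher means more ATP so stronger rescue from cytokine killing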
SKKanGAS inh: inhibitors of SKKanGAS S. pyogenes growth in kanamycin (SK-promoter or general growth effect); 300,000 compounds, 1.3% hits; BacTiter-Glo, 6 h; inhibition, % at 7.5 µM;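 active means mean replicate score, as percent of positive control median, at least 50; inconclusive means mean below 50 but one replicate at or above 50; inactive means mean and every replicate below 50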;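 further: strain carries kanamycin resistance gene driven by streptokinase promoter and grows in 40 µg/ml kanamycin; loss of luminescence reflects streptokinase promoter inhibition or plain growth inhibition; 0% = median of DMSO wells and 100% = positive control at its reference dose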
CHOP UPR activ: apoptotic UPR (CHOP) activation; CHO-CHOP luciferase reporter, luminescence; percent of tunicamycin response over DMSO baseline; 330,000 compounds, 0.34% hits; activation, % at 10 µM; AID 449763;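 active means at 10 µM dose, activation of 40% or more, normalized to positive control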;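 further: 100% = tunicamycin at 10 µg/mL and 0% = DMSO alone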
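Material: CHO-CHOP cells, stable luciferase reporter of PERK-eIF2a-CHOP signalling; quantity: 500 reporter cells seeded per well; buffer or medium: F12 medium containing 10% fetal bovine serum; compound: one dose, 10 µM in 0.5% DMSO; incubation: 6 h compound treatment, 37 °C; measured by: Steady-Glo luciferase luminescence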
UPR XBP1 act: adaptive UPR (XBP1) activation. 330,000 compounds, 0.33% hits. activation, % at 20 µM. AID 463104. CHO-XBP1 luciferase reporter, IRE1-XBP1 UPR activation, luminescence; percent of tunicamycin response, DMSO as zero;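 active means versus positive control, 20 µM dose yields 30% or more activation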;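 further: 100% = tunicamycin at 10 µg/mL and 0% = DMSO only wells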
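assay system = CHO-XBP1 luciferase reporter cells | amount = 1000 cells/well | buffer or medium = F12 plus 10% FBS | compound dosing = single point, 20 µM final compound, 1% DMSO | incubation = 16-18 h cell attachment at 37 °C, then 6 h compound exposure | detection = Steady-Glo luminescence read | controls = tunicamycin 10 µg/mL and vehicle-only wells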
Mdm2-MdmX inh: disrupts the human Mdm2-MdmX interaction. inhibition, % at 8 µM. 330,000 compounds, 3% hits. O15151+Q00987. AID 485346. SaOS-2 split-luciferase Mdm2/MdmX complementation, luminescence;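 active means inhibition of at least 50% at 8 µM in the primary screen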
Numbers without * were called inactive; ? = inconclusive; . = no result given. In the library only some 4.8% were active in any assay of this set; here they are far more common.

SMILES	CSC inhib	Beta apoptosis	SKKanGAS inh	CHOP UPR activ	UPR XBP1 act	Mdm2-MdmX inh
CCc1ccc(OCC(=O)NC(NC(=S)Nc2ccc(C)cc2C)C(Cl)(Cl)Cl)cc1 (stereo not given)	-9	95*	68*	3	2	19
Cc1cc(C)cc(N(CCC#N)C(=O)CSc2nc3ccccc3c(=O)[nH]2)c1	8	-1	.	0	-5	26
CCOc1ccc(NC(=O)CC2C(=O)N(CC)C(=S)N2CCN2CCOCC2)cc1 (stereo not given)	0	2	-1	0	0	9
O/N=C/c1cc(Cl)ccc1OCc1cccc2ccccc12	2	2	80*	3	4	10
C=C(C)C(=O)OCC(O)COc1ccc(C(C)(C)c2ccc(OCC(O)COC(=O)C(=C)C)cc2)cc1 (stereo not given)	24	104*	6	6	-6	34
COc1ccc(CNC(=O)c2ccc(-c3ccccc3)cc2)cc1	3	-3	0	0	4	-43
OC(COc1ccc(OCC(O)CN2CCCCC2)cc1)CN1CCCCC1 (stereo not given)	9	-6	-4	1	-1	13
COc1ccc(/C=N/Nc2nc3ccccc3[nH]2)c(OC)c1OC	3	34	2	-5	-6	22
O=C(NCc1ccccc1)C(c1c(F)cccc1Cl)N(C(=O)c1csnn1)C1CC1 (stereo not given)	-10	-5	-5	1	-6	-6
CCCOc1nc2c(c(=O)n(C)c(=O)n2C)n1Cc1cccc2ccccc12	5	103*	8	7	-3	24
COc1ccccc1CNc1ccc(Br)cn1	.	.	7	3	8	4
N#CC1=C2SC=C(c3ccc(Br)cc3)N2CCCC1=O	86*	13	41	4	-1	-168
COc1ccc(-n2sc3c(c2=S)-c2cc(OC)ccc2NC3(C)C)cc1	129*	6	24	0	1	28
O=C(N/N=C/c1cc(Cl)cc([N+](=O)[O-])c1O)c1ccc2c(c1)OCO2	31	22	2	4	0	36
CCCc1cc(C(=O)Cc2ccc(F)cc2)c(O)cc1O	82*	4	35	-1	1	36
CCOc1ccc2c(c1)-c1c(ssc1=S)C(C)(C)N2C(=O)c1ccco1	85*	11	8	1	5	35
C(=N\Nc1nc(Nc2ccccc2)nc(N2CCCCC2)n1)/c1ccco1	-3	18	81*	4	1	24
Cc1c(/C=N/NC(=O)c2ccc(O)cc2)c2ccccn2c1C(=O)c1ccc(F)cc1	30	6	52*	-2	-1	46
CNC(CC(C)C)C(=O)NC1C(=O)NC(CC(N)=O)C(=O)NC2C(=O)NC3C(=O)NC(C(=O)NC(C(=O)O)c4cc(O)cc(O)c4-c4cc3ccc4O)C(O)c3ccc(c(Cl)c3)Oc3cc2cc(c3OC2OC(CO)C(O)C(O)C2OC2CC(C)(N)C(O)C(C)O2)Oc2ccc(cc2Cl)C1O (stereo not given)	-5	.	102*	.	.	.
COc1cc(OC)cc(C(=O)N2CCN(C(=O)c3cccnc3)CC2)c1	-11	-8	.	2	-4	5
Oc1c(CN2CCN(c3ccccc3)CC2)cc(Br)c2cccnc12	114*	98*	90*	.	.	.
CCOC(=O)c1cnn(-c2nc(-c3cccc(F)c3)cs2)c1C(F)(F)F	-11	-2	64*	2	1	-13
COc1ccc(O)c(/C=N/NC(=S)Nc2cccnc2)c1	50	76*	0	0	-3	16
CCCC[n+]1ccn(C2=C([O-])c3ccccc3C(=O)/C2=N\S(=O)(=O)c2ccc(Br)cc2)c1	22	90*	28	7	-1	29
CCCOc1ccc(/C(O)=C2/C(=O)C(=O)N(c3ccccn3)C2c2ccc(OC)cc2)cc1C (stereo not given)	5	-3	50*	2	-1	-13
O=C(/C=C/c1ccccc1Cl)c1ccccc(=O)c1O	108*	60	90*	.	.	.
CCCCOc1ccc(C(O)C(CN2CCCCC2)c2ccccc2)cc1 (stereo not given)	.	4	6	0	-3	12
NC(=O)c1nsc(C(=O)N(Cc2ccccc2Cl)C(C(=O)NCC2CCCO2)c2ccc(O)cc2)c1N (stereo not given)	.	.	-3	0	-1	11
CCc1cn([C@H]2C[C@H](O)[C@@H](CO)O2)c(=O)[nH]c1=O	-6	1	0	1	-8	10
Clc1ccc(/C=N/NC(=Nc2ccccc2)c2ccccn2)c(Cl)c1	5	10	52*	-2	0	17

High-throughput results: PubChem, several laboratories
